# In ChEMBL document CHEMBL1156597, “Structure-activity relationship of kahalalide F synthetic analogues” (J Med Chem, 2008):
# Experiments:
# [1] = test system: DU-145; test: Cytotoxicity against human DU145 cells after 48 hrs by SRB assay; format: functional, cell-based; settings: Homo sapiens, DU-145, 48 h; for CC50: read-out: LC50 (the source's name)
# How it was run: (§1)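 Cells grown in RPMI 1640 with 10% FBS and penicillin/streptomycin at 37 °C and 5% CO₂, trypsinized, then seeded at 5 × 10³/well. After 18 h drug-free attachment, samples in DMSO/EtOH/PBS (0.5:0.5:99) were added for 48 h continuous exposure. Cells were fixed with cold TCA (1 h, 4 °C) and stained with SRB (10 min). Tris-solubilized stain read at 490 nm. Triplicate wells, mean ± SD; GI₅₀ derived.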
# [2] = test system: LNCaP; test: Cytotoxicity against human LNcaP cells after 48 hrs by SRB assay; format: functional; settings: for CC50: read-out: LC50 (the source's name); how it was run: as §1
# [3] = Cytotoxicity against human IGROV cells after 48 hrs by SRB assay; format: functional; settings: for CC50: read-out: LC50 (the source's name); how it was run: as §1
# [4] = Cytotoxicity against human IGROV-ET cells after 48 hrs by SRB assay; format: functional; settings: for CC50: read-out: LC50 (the source's name); how it was run: as §1
# [5] = test system: SK-BR-3; test: Cytotoxicity against human SKBR3 cells after 48 hrs by SRB assay; format: functional; settings: SK-BR-3, 48 h; for GI50: read-out: GI50; for CC50: read-out: LC50 (the source's name); how it was run: as §1
# [6] = test system: SK-MEL-28; test: Cytotoxicity against human SK-MEL-28 cells after 48 hrs by SRB assay; format: functional, cell-based; settings: Homo sapiens, SK-MEL-28, 48 h; for CC50: read-out: LC50 (the source's name); how it was run: as §1
# [7] = test system: A549; test: Cytotoxicity against human A549 cells after 48 hrs by SRB assay; format: functional, cell-based; settings: Homo sapiens, A549, 48 h; how it was run: as §1
# [8] = test system: K562; test: Cytotoxicity against human K562 cells after 48 hrs by SRB assay; format: functional; settings: K562, 48 h; for CC50: read-out: LC50 (the source's name); how it was run: as §1
# [9] = test system: PANC-1; test: Cytotoxicity against human PANC1 cells after 48 hrs by SRB assay; format: functional; settings: PANC-1, 48 h; for CC50: read-out: LC50 (the source's name); how it was run: as §1
# [10] = test system: HT-29; test: Cytotoxicity against human HT29 cells after 48 hrs by SRB assay; format: functional, cell-based; settings: Homo sapiens, HT-29, 48 h; for CC50: read-out: LC50 (the source's name); how it was run: as §1
# [11] = test system: LoVo; test: Cytotoxicity against human LoVo cells after 48 hrs by SRB assay; format: functional; settings: for CC50: read-out: LC50 (the source's name)
# [12] = test system: LoVo; test: Cytotoxicity against human doxorubicin resistant LoVo cells after 48 hrs by SRB assay; format: functional; settings: for CC50: read-out: LC50 (the source's name); how it was run: as §1
# [13] = test system: HeLa; test: Cytotoxicity against human HeLa cells after 48 hrs by SRB assay; format: functional; settings: for CC50: read-out: LC50 (the source's name); how it was run: as §1
# [14] = Cytotoxicity against human HeLa-APL cells after 48 hrs by SRB assay; format: functional; how it was run: as §1
smiles,measurement,setting,value
C/C=C1\NC(=O)[C@H](Cc2ccccc2)NC(=O)[C@@H](C(C)C)NC(=O)[C@@H]([C@H](C)CC)NC(=O)[C@H](NC(=O)[C@H](NC(=O)[C@H](CCCN)NC(=O)[C@H]2CCCN2C(=O)[C@H](NC(=O)[C@@H](NC(=O)CNC(=O)[C@H](NC(=O)CCCC(C)C)C(C)C)C(C)C)C(C)C)[C@H](C)CC)[C@H](C)OC(=O)[C@H](C(C)C)NC1=O,GI50,[1],994 nM
same,GI50,[1]; read-out: GI50,572 nM
same,CC50,[1],1360 nM
same,GI50,[2],233 nM
same,TGI,[2],988 nM
same,CC50,[2],988 nM
same,GI50,[3],83.7 nM
same,GI50,[3]; read-out: GI50,80.7 nM
same,CC50,[3],139 nM
same,GI50,[4],232 nM
same,GI50,[4]; read-out: GI50,197 nM
same,CC50,[4],566 nM
same,TGI,[5],819 nM
same,GI50,[5],629 nM
same,CC50,[5],512 nM
same,GI50,[6],283 nM
same,GI50,[6]; read-out: GI50,205 nM
same,CC50,[6],717 nM
same,GI50,[7],622 nM
same,GI50,[7]; read-out: GI50,524 nM
same,GI50,[8],129 nM
same,TGI,[8],208 nM
same,CC50,[8],744 nM
same,GI50,[9],515 nM
same,TGI,[9],1070 nM
same,CC50,[9],1990 nM
same,GI50,[10],893 nM
same,TGI,[10],1850 nM
same,CC50,[10],796 nM
same,GI50,[11],597 nM
same,TGI,[11],1130 nM
same,CC50,[11],828 nM
same,GI50,[12],2390 nM
same,TGI,[12],3040 nM
same,CC50,[12],3850 nM
same,GI50,[13],250 nM
same,TGI,[13],471 nM
same,CC50,[13],755 nM
same,GI50,[14],230 nM
same,LC50 (concentration giving 50% net cell kill),[14],684 nM
same,TGI,[14],421 nM
C/C=C1\NC(=O)[C@H](Cc2ccccc2)NC(=O)[C@@H](C(C)C)NC(=O)[C@@H]([C@H](C)CC)NC(=O)[C@H](NC(=O)[C@H](NC(=O)[C@H](CCCN)NC(=O)[C@H]2CCCN2C(=O)[C@H](NC(=O)[C@H](CCC2CCCCC2)NC(=O)[C@@H](NC(=O)[C@H](NC(=O)CCCC(C)C)C(C)C)[C@@H](C)O)C(C)C)[C@H](C)CC)[C@H](C)OC(=O)[C@H](C(C)C)NC1=O,GI50,[1],507 nM
same,GI50,[1]; read-out: GI50,350 nM
same,CC50,[1],709 nM
same,GI50,[2],639 nM
same,TGI,[2],909 nM
same,CC50,[2],1290 nM
same,TGI,[3],2940 nM
same,GI50,[3]; read-out: GI50,284 nM
same,CC50,[3],3870 nM
same,GI50,[4],380 nM
same,GI50,[4]; read-out: GI50,377 nM
same,CC50,[4],455 nM
same,TGI,[5],267 nM
same,GI50,[5],234 nM
same,CC50,[5],230 nM
same,GI50,[6],467 nM
same,GI50,[6]; read-out: GI50,329 nM
same,CC50,[6],626 nM
same,GI50,[7],233 nM
same,LC50,[7],437 nM
same,GI50,[7]; read-out: GI50,186 nM
same,CC50,[8],1850 nM
same,GI50,[9],1040 nM
same,TGI,[9],1380 nM
same,CC50,[9],1700 nM
same,GI50,[10],235 nM
same,TGI,[10],265 nM
same,CC50,[10],0.299 µg/mL
same,GI50,[11],240 nM
same,TGI,[11],256 nM
same,CC50,[11],273 nM
same,GI50,[12],114 nM
same,TGI,[12],153 nM
same,CC50,[12],1000 nM
same,GI50,[13],394 nM
same,TGI,[13],628 nM
same,CC50,[13],829 nM
same,GI50,[14],462 nM
same,LC50 (concentration giving 50% net cell kill),[14],732 nM
same,TGI,[14],672 nM
C/C=C1\NC(=O)[C@H](Cc2ccccc2)NC(=O)[C@@H](C(C)C)NC(=O)[C@@H]([C@H](C)CC)NC(=O)[C@H](NC(=O)[C@H](NC(=O)[C@H](CCCNC(=O)CCCC[C@@H]2SC[C@@H]3NC(=O)N[C@@H]32)NC(=O)[C@H]2CCCN2C(=O)[C@H](NC(=O)[C@@H](NC(=O)[C@@H](NC(=O)[C@H](NC(=O)CCCC(C)C)C(C)C)[C@@H](C)O)C(C)C)C(C)C)[C@H](C)CC)[C@H](C)OC(=O)[C@H](C(C)C)NC1=O,GI50,[1],836 nM
same,GI50,[1]; read-out: GI50,854 nM
same,CC50,[1],814 nM
same,GI50,[2],816 nM
same,TGI,[2],810 nM
same,CC50,[2],805 nM
same,GI50,[3],351 nM
same,GI50,[3]; read-out: GI50,369 nM
same,CC50,[3],342 nM
same,GI50,[4],488 nM
same,GI50,[4]; read-out: GI50,618 nM
same,CC50,[4],385 nM
same,TGI,[5],267 nM
same,GI50,[5],322 nM
same,CC50,[5],90.5 nM
same,GI50,[6],974 nM
same,GI50,[6]; read-out: GI50,959 nM
same,CC50,[6],974 nM
same,LC50,[7],128 nM
same,CC50,[8],1680 nM
same,GI50,[9],1990 nM
same,TGI,[9],2360 nM
same,CC50,[9],2010 nM
same,GI50,[10],362 nM
same,TGI,[10],316 nM
same,CC50,[10],164 nM
same,GI50,[11],317 nM
same,TGI,[11],303 nM
same,CC50,[11],288 nM
same,GI50,[12],328 nM
same,TGI,[12],354 nM
same,CC50,[12],2180 nM
same,GI50,[13],382 nM
same,TGI,[13],580 nM
same,CC50,[13],716 nM
same,GI50,[14],985 nM
same,LC50 (concentration giving 50% net cell kill),[14],996 nM
same,TGI,[14],989 nM
C/C=C1\NC(=O)[C@H](Cc2ccccc2)NC(=O)[C@@H](C(C)C)NC(=O)[C@@H]([C@H](C)CC)NC(=O)[C@H](NC(=O)[C@H](NC(=O)[C@H](CCCN)NC(=O)[C@H]2CCCN2C(=O)[C@H](NC(=O)[C@@H](NC(=O)[C@@H](NC(=O)[C@H](NC(=O)CC[C@@H](C)CC)C(C)C)[C@@H](C)OC(=O)C(F)(F)F)C(C)C)C(C)C)[C@H](C)CC)[C@H](C)OC(=O)[C@H](C(C)C)NC1=O,GI50,[1],752 nM
same,GI50,[1]; read-out: GI50,617 nM
same,CC50,[1],914 nM
same,GI50,[2],610 nM
same,TGI,[2],1020 nM
same,CC50,[2],1400 nM
same,GI50,[3],345 nM
same,GI50,[3]; read-out: GI50,287 nM
same,CC50,[3],508 nM
same,GI50,[4],191 nM
same,GI50,[4]; read-out: GI50,231 nM
same,CC50,[4],468 nM
same,TGI,[5],218 nM
same,GI50,[5],203 nM
same,CC50,[5],141 nM
same,GI50,[6],772 nM
same,GI50,[6]; read-out: GI50,716 nM
same,CC50,[6],839 nM
same,GI50,[7],882 nM
same,LC50,[7],101 nM
same,GI50,[7]; read-out: GI50,7700 nM
same,CC50,[8],181 nM
same,GI50,[9],1430 nM
same,TGI,[9],1660 nM
same,CC50,[9],1660 nM
same,GI50,[10],241 nM
same,TGI,[10],257 nM
same,CC50,[10],271 nM
same,GI50,[11],212 nM
same,TGI,[11],257 nM
same,CC50,[11],310 nM
same,GI50,[12],189 nM
same,TGI,[12],222 nM
same,CC50,[12],1400 nM
same,GI50,[13],294 nM
same,TGI,[13],553 nM
same,CC50,[13],818 nM
same,GI50,[14],499 nM
same,LC50 (concentration giving 50% net cell kill),[14],892 nM
same,TGI,[14],745 nM
